Measurements as given in ChEMBL document CHEMBL4304834, “3-Amino-chromanes and Tetrahydroquinolines as Selective 5-HT2B, 5-HT7, or σ1 Receptor Ligands” (ACS Med Chem Lett, 2019).

What was measured:
[1] = target: Beta-3 adrenergic receptor (Homo sapiens, UniProt P13945); assay: Displacement of [3H]-CGP12177 from human recombinant adrenergic Beta3 receptor expressed in Flp-In HEK cells after 90 mins by microbeta scintillation counting method; assay type: cell-based
In short: (§1)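 Radioligand binding run by the NIMH Psychoactive Drug Screening Program. […] Otherwise Ki comes from sigmoidal curve fits of triplicate measurements in a single experiment, or is averaged over repeated experiments each run in triplicate.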

Homo sapiens [2] = organism: Homo sapiens; assay: Selectivity index, ratio of Ki for human recombinant histamine H4 receptor to Ki for human recombinant sigma1 receptor
In short: (§2)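 Both Ki values in each ratio come from NIMH Psychoactive Drug Screening Program radioligand binding. […] Other targets were given full binding curves, measured in triplicate, and Ki was taken from a sigmoidal curve fit. Some values were repeated in duplicate or triplicate independent experiments.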

Homo sapiens [3] = organism: Homo sapiens; assay: Selectivity index, ratio of Ki for human recombinant KOR receptor to Ki for human recombinant sigma1 receptor; in short: as §2
Homo sapiens [4] = organism: Homo sapiens; assay: Selectivity index, ratio of Ki for human recombinant MOR receptor to Ki for human recombinant sigma1 receptor; in short: as §2
[5] = Selectivity index, ratio of Ki for rat brain GABAA receptor to Ki for human recombinant sigma1 receptor; in short: as §2
D(1B) dopamine receptor = D(1B) dopamine receptor (Homo sapiens, UniProt P21918); assay: Displacement of [3H]-SCH23390 from human recombinant dopamine D5 receptor expressed in HEKT cells at 10 uM after 90 mins by microbeta scintillation counting method relative to control; assay type: cell-based
[6] = target: Sodium-dependent noradrenaline transporter (Homo sapiens, UniProt P23975); assay: Displacement of [3H]-Nisoxetine from human recombinant NET receptor expressed in stable HEK cells at 10 uM after 90 mins by microbeta scintillation counting method relative to control; assay type: cell-based; in short: as §1
[7] = target: T1, Alpha-1B adrenergic receptor (Homo sapiens, UniProt P35368); assay: Displacement of [3H]-Prazosin from human recombinant adrenergic Alpha1B receptor expressed in HEKT cells after 90 mins by microbeta scintillation counting method; assay type: cell-based
T1 sequence (P35368 whole entry): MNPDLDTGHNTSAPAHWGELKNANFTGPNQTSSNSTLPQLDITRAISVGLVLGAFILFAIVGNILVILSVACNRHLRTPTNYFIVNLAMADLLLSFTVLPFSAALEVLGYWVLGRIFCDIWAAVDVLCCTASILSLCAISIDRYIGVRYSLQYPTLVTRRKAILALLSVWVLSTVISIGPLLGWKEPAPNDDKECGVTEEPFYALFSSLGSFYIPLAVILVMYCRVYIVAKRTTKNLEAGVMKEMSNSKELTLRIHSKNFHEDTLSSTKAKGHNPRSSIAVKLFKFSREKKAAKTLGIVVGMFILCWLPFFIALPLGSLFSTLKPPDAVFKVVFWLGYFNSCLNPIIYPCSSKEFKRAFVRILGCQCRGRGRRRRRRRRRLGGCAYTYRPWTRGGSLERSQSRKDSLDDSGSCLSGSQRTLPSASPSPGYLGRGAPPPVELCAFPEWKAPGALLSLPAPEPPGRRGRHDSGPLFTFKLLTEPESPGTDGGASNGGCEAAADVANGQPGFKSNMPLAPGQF
In short: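 Radioligand binding was run by the NIMH Psychoactive Drug Screening Program. Compounds were first screened at 10 μM. Those giving ≥50% binding were taken to full competition curves. Ki is reported as pKi from a sigmoidal curve fit of triplicate measurements in a single experiment; the error is the curve-fit error.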

Histamine H2 receptor = Histamine H2 receptor (Homo sapiens, UniProt P25021); assay: Displacement of [125I]-Iodoaminopotentidine from human recombinant histamine H2 receptor expressed in stable HEK cells at 10 uM after 90 mins by microbeta scintillation counting method relative to control; assay type: cell-based; in short: as §1
Histamine H1 receptor = Histamine H1 receptor (Homo sapiens, UniProt P35367); assay: Displacement of [3H]-Pyrilamine from human recombinant histamine H1 receptor expressed in stable HEK cells at 10 uM after 90 mins by microbeta scintillation counting method relative to control; assay type: cell-based
Mu-type opioid receptor = Mu-type opioid receptor (Homo sapiens, UniProt P35372); assay: Displacement of [3H]-DAMGO from human recombinant MOR receptor expressed in stable HEK cells at 10 uM after 90 mins by microbeta scintillation counting method relative to control; assay type: cell-based; in short: as §1
[8] = target: Alpha-2B adrenergic receptor (Homo sapiens) (UniProt P18089); assay: Displacement of [3H]-Rauwolscine from human recombinant adrenergic Alpha2B receptor expressed in HEKT cells at 10 uM after 90 mins by microbeta scintillation counting method relative to control; assay type: cell-based
[9] = target: Sodium-dependent dopamine transporter (Homo sapiens, UniProt Q01959); assay: Displacement of [3H]-Win35428 from human recombinant DAT receptor expressed in stable HEK cells at 10 uM after 90 mins by microbeta scintillation counting method relative to control; assay type: cell-based
Homo sapiens [10] = organism: Homo sapiens; assay: Selectivity index, ratio of Ki for human recombinant dopamine D1 receptor to Ki for human recombinant sigma1 receptor; in short: as §2
[11] = target: T2, Muscarinic acetylcholine receptor M1 (Homo sapiens) (UniProt P11229); assay: Displacement of [3H]-QNB/[3H]-NMS from human recombinant Muscarinic acetylcholine M1 receptor expressed in stable CHO cells at 10 uM after 90 mins by microbeta scintillation counting method relative to control; assay type: cell-based
T2 sequence (whole entry): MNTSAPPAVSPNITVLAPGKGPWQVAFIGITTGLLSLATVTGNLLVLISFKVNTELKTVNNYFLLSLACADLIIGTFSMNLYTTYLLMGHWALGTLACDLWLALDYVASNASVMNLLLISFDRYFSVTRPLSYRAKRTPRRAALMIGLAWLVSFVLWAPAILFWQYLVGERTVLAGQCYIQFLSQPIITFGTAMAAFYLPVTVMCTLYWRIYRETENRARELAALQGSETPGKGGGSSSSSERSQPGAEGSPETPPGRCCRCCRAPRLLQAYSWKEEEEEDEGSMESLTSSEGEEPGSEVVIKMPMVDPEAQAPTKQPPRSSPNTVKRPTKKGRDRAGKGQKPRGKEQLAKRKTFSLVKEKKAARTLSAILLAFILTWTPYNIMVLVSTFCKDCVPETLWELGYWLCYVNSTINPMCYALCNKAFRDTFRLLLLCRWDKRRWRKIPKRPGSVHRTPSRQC

[12] = target: Kappa-type opioid receptor (Homo sapiens, UniProt P41145); assay: Displacement of [3H]-U69593 from human recombinant KOR receptor expressed in stable HEK cells at 10 uM after 90 mins by microbeta scintillation counting method relative to control; assay type: cell-based
[13] = target: Beta-1 adrenergic receptor (Homo sapiens, UniProt P08588); assay: Displacement of [125I]-pindolol from human recombinant adrenergic Beta1 receptor expressed in Flp-In CHO cells at 10 uM after 90 mins by microbeta scintillation counting method relative to control; assay type: cell-based; in short: as §1
[14] = target: 5-hydroxytryptamine receptor 2A (Homo sapiens, UniProt P28223); assay: Displacement of [3H]-Ketanserin from human recombinant 5-HT2A receptor transiently expressed in HEKT cells at 10 uM after 90 mins by microbeta scintillation counting method relative to control; assay type: cell-based; in short: as §1
[15] = target: 5-hydroxytryptamine receptor 7 (Homo sapiens, UniProt P34969); assay: Displacement of [3H]-LSD from human recombinant 5-HT7 receptor expressed in stable HEK cells at 10 uM after 90 mins by microbeta scintillation counting method relative to control; assay type: cell-based; in short: as §1

Histamine H2 receptor, sequence (P25021 whole entry): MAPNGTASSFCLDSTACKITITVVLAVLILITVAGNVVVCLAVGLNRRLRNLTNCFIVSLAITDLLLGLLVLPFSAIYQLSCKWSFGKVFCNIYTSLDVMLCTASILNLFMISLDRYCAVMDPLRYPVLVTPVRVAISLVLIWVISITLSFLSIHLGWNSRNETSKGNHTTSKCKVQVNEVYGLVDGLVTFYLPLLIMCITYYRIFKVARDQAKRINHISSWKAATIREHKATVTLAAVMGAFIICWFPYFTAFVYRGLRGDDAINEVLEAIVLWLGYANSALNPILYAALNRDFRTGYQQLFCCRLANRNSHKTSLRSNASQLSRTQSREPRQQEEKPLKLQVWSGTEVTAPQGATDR
Beta-3 adrenergic receptor, sequence (P13945 whole entry): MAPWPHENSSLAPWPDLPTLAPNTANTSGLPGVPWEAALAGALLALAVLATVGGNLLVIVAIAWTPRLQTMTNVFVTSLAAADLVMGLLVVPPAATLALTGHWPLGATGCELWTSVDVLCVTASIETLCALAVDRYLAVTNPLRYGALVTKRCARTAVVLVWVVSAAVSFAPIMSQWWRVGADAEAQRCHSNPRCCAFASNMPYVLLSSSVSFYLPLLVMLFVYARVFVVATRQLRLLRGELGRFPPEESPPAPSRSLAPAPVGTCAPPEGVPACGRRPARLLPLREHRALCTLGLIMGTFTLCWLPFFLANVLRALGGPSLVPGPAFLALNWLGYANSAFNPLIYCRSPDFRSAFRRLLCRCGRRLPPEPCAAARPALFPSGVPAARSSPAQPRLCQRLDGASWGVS
D(1B) dopamine receptor, sequence (P21918 whole entry): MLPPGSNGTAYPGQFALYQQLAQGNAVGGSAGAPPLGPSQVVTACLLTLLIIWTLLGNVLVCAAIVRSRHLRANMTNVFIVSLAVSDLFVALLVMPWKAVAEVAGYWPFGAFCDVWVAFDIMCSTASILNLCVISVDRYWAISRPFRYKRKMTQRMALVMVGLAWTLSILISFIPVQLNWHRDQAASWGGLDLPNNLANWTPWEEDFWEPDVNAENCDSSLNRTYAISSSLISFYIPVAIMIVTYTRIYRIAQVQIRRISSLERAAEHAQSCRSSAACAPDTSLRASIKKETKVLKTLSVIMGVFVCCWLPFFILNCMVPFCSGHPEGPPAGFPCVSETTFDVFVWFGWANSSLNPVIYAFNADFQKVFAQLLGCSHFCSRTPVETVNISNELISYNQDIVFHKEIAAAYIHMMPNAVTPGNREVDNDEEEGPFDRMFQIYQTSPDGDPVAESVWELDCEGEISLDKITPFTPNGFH
5-hydroxytryptamine receptor 2A, sequence (P28223 whole entry): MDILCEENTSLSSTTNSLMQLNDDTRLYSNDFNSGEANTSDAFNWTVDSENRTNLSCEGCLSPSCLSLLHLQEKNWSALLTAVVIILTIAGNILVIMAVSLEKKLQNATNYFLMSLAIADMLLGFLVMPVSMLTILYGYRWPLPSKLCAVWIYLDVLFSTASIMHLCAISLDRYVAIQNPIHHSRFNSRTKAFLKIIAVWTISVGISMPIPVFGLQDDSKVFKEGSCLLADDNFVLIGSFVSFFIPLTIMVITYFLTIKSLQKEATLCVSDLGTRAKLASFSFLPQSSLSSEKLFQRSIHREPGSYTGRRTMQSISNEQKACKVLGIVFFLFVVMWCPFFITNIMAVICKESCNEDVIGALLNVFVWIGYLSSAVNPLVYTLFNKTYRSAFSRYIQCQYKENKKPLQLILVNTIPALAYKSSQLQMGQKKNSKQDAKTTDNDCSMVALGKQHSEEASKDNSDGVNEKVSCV
Sodium-dependent dopamine transporter, sequence (Q01959 whole entry): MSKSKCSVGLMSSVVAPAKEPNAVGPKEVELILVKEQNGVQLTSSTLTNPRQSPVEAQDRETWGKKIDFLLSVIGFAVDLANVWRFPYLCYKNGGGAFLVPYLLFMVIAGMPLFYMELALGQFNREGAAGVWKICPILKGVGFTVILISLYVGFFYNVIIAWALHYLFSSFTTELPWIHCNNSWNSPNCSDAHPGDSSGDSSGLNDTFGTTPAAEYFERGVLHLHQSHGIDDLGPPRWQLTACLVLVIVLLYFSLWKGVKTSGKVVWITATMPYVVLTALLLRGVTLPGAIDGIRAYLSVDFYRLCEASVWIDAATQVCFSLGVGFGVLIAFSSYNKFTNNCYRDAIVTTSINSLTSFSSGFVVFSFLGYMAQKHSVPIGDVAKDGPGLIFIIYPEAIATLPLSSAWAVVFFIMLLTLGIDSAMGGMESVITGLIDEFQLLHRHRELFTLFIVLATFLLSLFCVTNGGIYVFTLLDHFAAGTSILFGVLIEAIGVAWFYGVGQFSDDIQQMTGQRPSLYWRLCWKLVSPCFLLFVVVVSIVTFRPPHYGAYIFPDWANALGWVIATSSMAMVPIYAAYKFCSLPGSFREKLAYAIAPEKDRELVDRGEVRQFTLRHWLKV
Kappa-type opioid receptor, sequence (P41145 whole entry): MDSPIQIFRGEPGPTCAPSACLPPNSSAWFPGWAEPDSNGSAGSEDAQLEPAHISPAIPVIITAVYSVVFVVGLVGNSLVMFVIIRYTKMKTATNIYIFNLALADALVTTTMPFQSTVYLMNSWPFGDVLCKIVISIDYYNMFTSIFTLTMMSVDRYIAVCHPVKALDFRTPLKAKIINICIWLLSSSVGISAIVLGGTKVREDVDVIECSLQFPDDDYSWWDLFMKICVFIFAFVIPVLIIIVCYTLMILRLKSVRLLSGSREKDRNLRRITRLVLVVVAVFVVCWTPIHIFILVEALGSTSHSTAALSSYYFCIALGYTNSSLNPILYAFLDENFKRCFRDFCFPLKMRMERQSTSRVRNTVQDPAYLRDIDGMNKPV
Beta-1 adrenergic receptor, sequence (P08588 whole entry, looked up): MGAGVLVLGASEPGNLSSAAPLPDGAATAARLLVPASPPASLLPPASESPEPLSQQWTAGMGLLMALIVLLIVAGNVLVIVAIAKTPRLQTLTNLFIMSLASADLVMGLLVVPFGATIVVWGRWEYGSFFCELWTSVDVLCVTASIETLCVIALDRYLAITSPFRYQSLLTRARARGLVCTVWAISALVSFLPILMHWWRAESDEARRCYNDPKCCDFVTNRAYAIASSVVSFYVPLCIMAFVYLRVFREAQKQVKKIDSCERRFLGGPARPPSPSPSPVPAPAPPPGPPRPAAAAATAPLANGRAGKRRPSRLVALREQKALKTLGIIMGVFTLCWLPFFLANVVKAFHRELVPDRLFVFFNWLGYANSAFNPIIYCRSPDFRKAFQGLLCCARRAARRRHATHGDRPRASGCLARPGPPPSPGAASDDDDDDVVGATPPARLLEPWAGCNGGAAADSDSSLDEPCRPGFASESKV
Mu-type opioid receptor, sequence (P35372 whole entry): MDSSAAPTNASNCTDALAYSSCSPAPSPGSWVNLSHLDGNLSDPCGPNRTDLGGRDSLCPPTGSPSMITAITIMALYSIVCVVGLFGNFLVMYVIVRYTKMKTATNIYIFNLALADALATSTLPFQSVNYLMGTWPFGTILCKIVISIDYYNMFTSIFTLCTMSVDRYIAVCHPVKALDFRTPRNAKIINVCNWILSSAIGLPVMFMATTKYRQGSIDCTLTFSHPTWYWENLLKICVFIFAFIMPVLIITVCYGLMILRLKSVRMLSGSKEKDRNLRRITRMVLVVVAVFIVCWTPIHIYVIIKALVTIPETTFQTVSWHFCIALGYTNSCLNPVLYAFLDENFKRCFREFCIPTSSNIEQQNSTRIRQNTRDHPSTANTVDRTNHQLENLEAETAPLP
Histamine H1 receptor, sequence (P35367 whole entry): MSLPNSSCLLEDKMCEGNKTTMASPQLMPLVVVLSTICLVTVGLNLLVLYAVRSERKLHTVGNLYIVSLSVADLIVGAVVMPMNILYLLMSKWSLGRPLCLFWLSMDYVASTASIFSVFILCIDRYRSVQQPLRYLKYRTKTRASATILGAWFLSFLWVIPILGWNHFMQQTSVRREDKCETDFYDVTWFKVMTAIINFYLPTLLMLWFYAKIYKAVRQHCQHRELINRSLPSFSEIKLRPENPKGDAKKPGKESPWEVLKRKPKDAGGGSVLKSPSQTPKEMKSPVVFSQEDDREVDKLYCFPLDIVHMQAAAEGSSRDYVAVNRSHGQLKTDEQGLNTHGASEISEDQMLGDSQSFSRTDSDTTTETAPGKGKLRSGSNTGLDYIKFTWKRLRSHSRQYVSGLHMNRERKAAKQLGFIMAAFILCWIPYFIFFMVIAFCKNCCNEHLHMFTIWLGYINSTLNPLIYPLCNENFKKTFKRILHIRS
Alpha-2B adrenergic receptor (Homo sapiens), sequence (P18089 whole entry): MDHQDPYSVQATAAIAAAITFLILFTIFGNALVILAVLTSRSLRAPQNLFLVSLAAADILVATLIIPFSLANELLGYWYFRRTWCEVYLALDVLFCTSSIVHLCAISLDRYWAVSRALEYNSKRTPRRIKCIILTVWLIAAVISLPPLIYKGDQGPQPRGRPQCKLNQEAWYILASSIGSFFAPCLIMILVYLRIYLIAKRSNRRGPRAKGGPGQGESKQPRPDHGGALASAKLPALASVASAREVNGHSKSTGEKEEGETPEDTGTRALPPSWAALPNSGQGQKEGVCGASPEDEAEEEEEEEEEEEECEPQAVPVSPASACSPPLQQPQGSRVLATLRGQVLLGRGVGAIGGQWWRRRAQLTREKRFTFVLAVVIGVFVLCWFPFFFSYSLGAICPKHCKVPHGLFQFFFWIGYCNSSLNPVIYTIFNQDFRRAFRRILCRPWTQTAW

**Q.** Which results are given for `COc1cc(OC)c2c(c1)OC[C@@]1(C)NCC[C@@H]21` (racemic)?
**A.** Ki [1]: > 10 µM; Ratio Ki (Homo sapiens [2]): > 20; Ratio Ki (Homo sapiens [3]): > 20; Ratio Ki (Homo sapiens [4]): > 20; Ratio Ki [5]: > 20; inhibition (D(1B) dopamine receptor): < 50%; inhibition [6]: < 50%; Ki [7]: > 10 µM; inhibition (Histamine H2 receptor): < 50%; inhibition (Histamine H1 receptor): < 50%; inhibition (Mu-type opioid receptor): < 50%; inhibition [8]: < 50%; inhibition [9]: < 50%; Ratio Ki (Homo sapiens [10]): > 20; inhibition [11]: < 50%; inhibition [12]: < 50%

**Q.** Which Ki [1] does the source give for `C[C@@]12CN(c3ccccc3)c3ccccc3[C@@H]1CCN2` (racemic) here?
**A.** > 10 µM

**Q.** And the Ki [7]?
**A.** > 10 µM

**Q.** Which Ki [1] does the source give for `CC[C@H]1c2cc(OC)ccc2CC[C@@]1(C)N` (racemic) here?
**A.** > 10 µM

**Q.** What about the inhibition (D(1B) dopamine receptor) of the same compound?
**A.** < 50%

**Q.** And the inhibition [13]?
**A.** < 50%

**Q.** And the inhibition [14]?
**A.** < 50%

**Q.** What about the Ki [7] of the same compound?
**A.** > 10 µM

**Q.** And the inhibition (Histamine H2 receptor)?
**A.** < 50%

**Q.** What about the inhibition [15] of the same compound?
**A.** < 50%

**Q.** And the inhibition [11]?
**A.** < 50%

**Q.** With `CC[C@H]1c2cc(C)ccc2OC[C@@]1(C)N` (racemic) as the compound, how does the Ki [1] read?
**A.** > 10 µM

**Q.** What about the inhibition (D(1B) dopamine receptor) of the same compound?
**A.** < 50%

**Q.** And the inhibition [13]?
**A.** < 50%

**Q.** And the inhibition [14]?
**A.** < 50%

**Q.** What about the Ki [7] of the same compound?
**A.** > 10 µM

**Q.** And the inhibition (Histamine H2 receptor)?
**A.** < 50%

**Q.** What about the inhibition (Histamine H1 receptor) of the same compound?
**A.** < 50%

**Q.** And the inhibition [15]?
**A.** < 50%

**Q.** What about the inhibition (Mu-type opioid receptor) of the same compound?
**A.** < 50%

**Q.** What about the inhibition [8] of the same compound?
**A.** < 50%

**Q.** What about the inhibition [9] of the same compound?
**A.** < 50%

**Q.** And the inhibition [11]?
**A.** < 50%

**Q.** What about the inhibition [12] of the same compound?
**A.** < 50%

**Q.** What does the source list for `CC[C@H]1c2ccccc2N(c2ccccc2)C[C@@]1(C)N` (racemic)?
**A.** Ki [1]: 1 µM; Ki [7]: > 10 µM
